Data reported in ChEMBL document CHEMBL1136016, “Synthesis, biological activity, and molecular modeling investigation of new pyrazolo[4,3-e]-1,2,4-triazolo[1,5-c]pyrimidine derivatives as human A(3) adenosine receptor antagonists” (J Med Chem, 2002).

How the values were obtained:
[1] = molecular target: Adenosine receptors; A2b & A3 (Homo sapiens) (UniProt P29275+P0DMS8); test: Selectivity ratio (h2B/hA3); type: protein assay
[2] = molecular target: T1, Adenosine receptor A2a (Homo sapiens, UniProt P29274); test: Displacement of [3H]SCH-58261 from human Adenosine A2A receptor expressed in HEK293 cells; range 108-163; type: cell-based
T1 sequence (P29274 whole entry): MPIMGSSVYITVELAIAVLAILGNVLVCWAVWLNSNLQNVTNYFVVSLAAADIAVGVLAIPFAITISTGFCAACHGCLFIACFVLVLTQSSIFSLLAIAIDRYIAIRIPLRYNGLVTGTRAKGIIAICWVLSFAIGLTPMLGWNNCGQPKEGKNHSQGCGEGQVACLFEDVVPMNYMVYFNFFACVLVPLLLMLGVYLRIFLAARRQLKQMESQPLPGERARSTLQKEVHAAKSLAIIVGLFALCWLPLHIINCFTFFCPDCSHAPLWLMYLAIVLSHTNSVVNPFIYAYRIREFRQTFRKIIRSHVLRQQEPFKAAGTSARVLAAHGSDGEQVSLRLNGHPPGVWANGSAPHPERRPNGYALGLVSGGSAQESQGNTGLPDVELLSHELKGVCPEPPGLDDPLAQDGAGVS

[3] = molecular target: T2, Adenosine receptor A1 (Homo sapiens, UniProt P30542); test: Displacement of [3H]DPCPX from human Adenosine A1 receptor expressed in CHO cells; range 216-412; type: cell-based
T2 sequence (P30542 whole entry): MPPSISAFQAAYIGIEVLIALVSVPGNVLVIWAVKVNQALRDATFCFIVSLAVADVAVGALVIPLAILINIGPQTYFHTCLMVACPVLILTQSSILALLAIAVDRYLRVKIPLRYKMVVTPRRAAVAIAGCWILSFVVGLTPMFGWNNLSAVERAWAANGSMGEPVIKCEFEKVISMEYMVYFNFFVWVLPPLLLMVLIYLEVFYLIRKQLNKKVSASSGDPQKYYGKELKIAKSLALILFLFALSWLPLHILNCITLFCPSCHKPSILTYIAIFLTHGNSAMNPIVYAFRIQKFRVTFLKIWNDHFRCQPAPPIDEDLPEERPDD
Procedure, shortened: (§1)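 Human recombinant A1 receptor in CHO cell membranes, resuspended in 50 mM Tris HCl pH 7.4. Displacement run 120 min at 25 °C with 1 nM [3H]DPCPX, 50 µg protein per assay, and at least six to eight test concentrations. Nonspecific binding defined with CHA. Bound and free separated on glass-fiber filters; filter radioactivity counted. n = 3-6.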

[4] = molecular target: T3, Adenosine receptor A2b (Homo sapiens, UniProt P29275); test: Displacement of [3H]DPCPX from human Adenosine A2B receptor expressed in HEK293 cells; range 162-237; type: cell-based
T3 sequence (P29275 whole entry): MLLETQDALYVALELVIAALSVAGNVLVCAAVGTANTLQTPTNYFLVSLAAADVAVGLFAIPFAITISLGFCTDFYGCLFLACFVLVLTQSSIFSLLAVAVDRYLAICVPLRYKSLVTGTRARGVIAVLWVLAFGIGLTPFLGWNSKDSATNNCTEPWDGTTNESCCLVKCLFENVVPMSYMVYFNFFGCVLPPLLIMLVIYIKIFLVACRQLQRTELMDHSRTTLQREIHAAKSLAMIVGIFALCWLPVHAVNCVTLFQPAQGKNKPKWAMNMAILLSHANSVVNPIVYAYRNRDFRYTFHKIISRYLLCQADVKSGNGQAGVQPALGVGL
Procedure, shortened: (§2)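 Membranes from HEK-293 cells with human recombinant A2B receptor. Incubation 60 min at 25 °C in 50 mM Tris HCl, 10 mM MgCl2, 1 mM EDTA, 0.1 mM benzamidine, pH 7.4, with 2 IU/mL adenosine deaminase and 40 nM [3H]DPCPX. At least six to eight test concentrations. Nonspecific binding defined with NECA. n = 3-6.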

[5] = molecular target: T4, Adenosine receptor A3 (Homo sapiens, UniProt P0DMS8); test: biochemical
T4 sequence (P0DMS8 whole entry): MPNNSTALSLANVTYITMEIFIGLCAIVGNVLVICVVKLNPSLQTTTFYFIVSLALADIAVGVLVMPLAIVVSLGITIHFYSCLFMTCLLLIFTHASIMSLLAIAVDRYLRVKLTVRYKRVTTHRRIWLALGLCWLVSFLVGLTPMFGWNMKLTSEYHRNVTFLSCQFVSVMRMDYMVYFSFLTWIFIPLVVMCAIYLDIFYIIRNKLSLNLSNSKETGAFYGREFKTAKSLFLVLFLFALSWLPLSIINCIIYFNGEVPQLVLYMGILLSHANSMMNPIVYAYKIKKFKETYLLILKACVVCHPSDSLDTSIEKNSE

[6] = molecular target: Adenosine receptors; A1 & A3 (Homo sapiens) (UniProt P30542+P0DMS8); test: Selectivity ratio (hA1/hA3); type: protein assay
[7] = molecular target: T4, Adenosine receptor A3; test: Inhibition of IB-MECA agonist-mediated cAMP production in CHO cell membranes expressing human Adenosine A3 receptor; range 3.0-10.8; type: functional, cell-based
[8] = molecular target: T1, Adenosine receptor A2a; test: Displacement of [3H]SCH-58261 from human Adenosine A2A receptor expressed in HEK293 cells; range 146-220; type: cell-based
[9] = molecular target: T2, Adenosine receptor A1; test: Displacement of [3H]DPCPX from human Adenosine A1 receptor expressed in CHO cells; range 379-535; type: cell-based; procedure, shortened: as §1
[10] = molecular target: T4, Adenosine receptor A3; test: Displacement of [3H]MRE3008-F20 from human Adenosine A3 receptor expressed in HEK cells; range 0.59-0.83; type: cell-based, HEK293
[11] = molecular target: T3, Adenosine receptor A2b; test: Displacement of [3H]DPCPX from human Adenosine A2B receptor expressed in HEK293 cells; range 187-265; type: cell-based; procedure, shortened: as §2
[12] = molecular target: T1, Adenosine receptor A2a; test: Displacement of [3H]SCH-58261 from human Adenosine A2A receptor expressed in HEK293 cells; range 402-608; type: cell-based
[13] = molecular target: T3, Adenosine receptor A2b; test: Displacement of [3H]DPCPX from human Adenosine A2B receptor expressed in HEK293 cells; range 26-45; type: cell-based; procedure, shortened: as §2
[14] = molecular target: T4, Adenosine receptor A3; test: biochemical; remark: listed apart in the source
[15] = molecular target: T2, Adenosine receptor A1; test: Displacement of [3H]DPCPX from human Adenosine A1 receptor expressed in CHO cells; range 598-838; type: cell-based
[16] = molecular target: T2, Adenosine receptor A1; test: Displacement of [3H]DPCPX from human Adenosine A1 receptor expressed in CHO cells; range 262-814; type: cell-based; settings: in the assay text read “range 602-814” for “range 262-814”; procedure, shortened: as §1
[17] = molecular target: T1, Adenosine receptor A2a; test: Displacement of [3H]SCH-58261 from human Adenosine A2A receptor expressed in HEK293 cells; range 103-140; type: cell-based
[18] = molecular target: T4, Adenosine receptor A3; test: Displacement of [3H]MRE3008-F20 from human Adenosine A3 receptor expressed in HEK cells; range 0.28-0.41; type: cell-based, HEK293
[19] = molecular target: T4, Adenosine receptor A3; test: Inhibition of IB-MECA agonist-mediated cAMP production in CHO cell membranes expressing human Adenosine A3 receptor; range 2.0-4.3; type: functional, cell-based
[20] = molecular target: T3, Adenosine receptor A2b; test: Displacement of [3H]DPCPX from human Adenosine A2B receptor expressed in HEK293 cells; range 183-278; type: cell-based; procedure, shortened: as §2
[21] = molecular target: T2, Adenosine receptor A1; test: Displacement of [3H]DPCPX from human Adenosine A1 receptor expressed in CHO cells; range 180-345; type: cell-based; procedure, shortened: as §1
[22] = molecular target: T3, Adenosine receptor A2b; test: Displacement of [3H]-DPCPX from human Adenosine A2B receptor expressed in HEK293 cells; range 125-218; type: cell-based
Procedure, shortened: (§3)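 HEK-293 membranes expressing the human receptor were incubated 60 min at 25 °C. Six to eight test concentrations were used. Nonspecific binding was set with NECA. n = 3-6.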

[23] = molecular target: T4, Adenosine receptor A3; test: biochemical; remark: listed apart in the source
[24] = molecular target: T1, Adenosine receptor A2a; test: Displacement of [3H]SCH-58261 from human Adenosine A2A receptor expressed in HEK293 cells; range 73-138; type: cell-based
[25] = molecular target: T1, Adenosine receptor A2a; test: Displacement of [3H]SCH-58261 from human Adenosine A2A receptor expressed in HEK293 cells; range 93-130; type: cell-based
[26] = molecular target: T2, Adenosine receptor A1; test: Displacement of [3H]DPCPX from human Adenosine A1 receptor expressed in CHO cells; range 601-888; type: cell-based; procedure, shortened: as §1
[27] = molecular target: T3, Adenosine receptor A2b; test: Displacement of [3H]DPCPX from human Adenosine A2B receptor expressed in HEK293 cells; range 244-373; type: cell-based; procedure, shortened: as §3
[28] = molecular target: T4, Adenosine receptor A3; test: biochemical; remark: listed apart in the source
[29] = molecular target: T4, Adenosine receptor A3; test: Inhibition of IB-MECA agonist-mediated cAMP production in CHO cell membranes expressing human Adenosine A3 receptor; range 2.7-7.8; type: functional, cell-based

`CCn1cc2c(nc(NC(=O)Nc3ccccc3OC)n3nc(-c4ccco4)nc23)n1` showed a Ratio [1] of 350, a Ki [2] of 133 nM and a Ki [3] of 300 nM. The Ki [4] was 196 nM, the Ki [5] was 0.56 nM and the Ratio [6] was 536.

In the case of `COc1ccccc1NC(=O)Nc1nc2nn(C)cc2c2nc(-c3ccco3)nn12`, the IC50 [7] is reported as 5.6 nM, the Ki [8] is reported as 180 nM and the Ratio [1] is reported as 319. For the same compound, the Ki [9] was 450 nM, the Ki [10] was 0.7 nM and the Ratio [6] was 643. The Ki [11] was 223 nM.

Compound `CCCCn1cc2c(nc(NC(=O)Nc3ccc(Cl)c(Cl)c3)n3nc(-c4ccco4)nc23)n1` has a Ki [12] of 495 nM, a Ki [13] of 34 nM and a Ratio [1] of 9.19. The Ratio [6] was 191, the Ki [14] was 3.7 nM and the Ki [15] was 708 nM.

`Cn1cc2c(nc(NC(=O)Nc3ccc(F)cc3)n3nc(-c4ccco4)nc23)n1` gave a Ratio [1] of 665, a Ki [16] of 700 nM and a Ki [17] of 120 nM. It also gave a Ki [18] of 0.34 nM, a Ratio [6] of 2060 and an IC50 [19] of 3 nM. For the same compound, the Ki [20] was 226 nM.

`CCCn1cc2c(nc(NC(=O)Nc3ccccc3OC)n3nc(-c4ccco4)nc23)n1` was tested, and the Ki [21] was 250 nM, the Ki [22] was 165 nM and the Ratio [1] was 485. It also gave a Ki [23] of 0.34 nM, a Ki [24] of 100 nM and a Ratio [6] of 735.

For `Cc1ccc(NC(=O)Nc2nc3nn(C)cc3c3nc(-c4ccco4)nn23)cc1`, the Ratio [1] was 974, the Ki [25] was 110 nM and the Ki [26] was 731 nM. For the same compound, the Ratio [6] was 2360, the Ki [27] was 302 nM and the Ki [28] was 0.31 nM. It also gave an IC50 [29] of 4.6 nM.
